Data published in ChEMBL document CHEMBL4834419 (J Med Chem, 2021).

Assays:
[1] = molecular target: T1, Oxysterols receptor LXR-beta (Homo sapiens) (UniProt P55055); assay: Agonist activity against human LXRbeta in human HEK293T cells co-expressing pFR/pRL-Luc assessed as receptor activation at 10 uM incubated for 14 to 16 hrs by hybrid reporter gene assay relative to bexarotene; type: cell-based; settings: filed as agonist, time 14-16 hrs
T1 sequence (whole entry): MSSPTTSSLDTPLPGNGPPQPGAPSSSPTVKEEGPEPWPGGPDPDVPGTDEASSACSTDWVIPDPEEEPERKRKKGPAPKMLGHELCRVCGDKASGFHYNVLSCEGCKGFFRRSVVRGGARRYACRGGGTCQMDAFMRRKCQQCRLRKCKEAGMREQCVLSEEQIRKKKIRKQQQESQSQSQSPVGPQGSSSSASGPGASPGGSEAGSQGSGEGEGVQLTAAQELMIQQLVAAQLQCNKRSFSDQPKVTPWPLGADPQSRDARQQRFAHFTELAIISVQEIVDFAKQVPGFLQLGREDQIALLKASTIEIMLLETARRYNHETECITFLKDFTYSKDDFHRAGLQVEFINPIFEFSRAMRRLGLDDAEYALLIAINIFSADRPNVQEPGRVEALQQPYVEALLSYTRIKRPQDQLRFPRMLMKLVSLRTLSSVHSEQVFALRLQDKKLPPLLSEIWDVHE
In short: (§1)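 Gal4 hybrid reporter assay in HEK293T cells, seeded 24 h before transfection (Lipofectamine LTX, Opti-MEM) with pFR-Luc, pRL-SV40 and pFA-CMV plasmid carrying the hinge region and LBD of the human receptor. After 5 h, compound added in 0.1% DMSO, with 0.1% DMSO alone as untreated control. Dual-Glo luciferase read after 14−16 h; firefly/renilla normalized; duplicates, ≥2 independent experiments.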

[2] = molecular target: T2, Oxysterols receptor LXR-alpha (Homo sapiens) (UniProt Q13133); assay: Agonist activity against human LXRalpha in human HEK293T cells co-expressing pFR/pRL-Luc assessed as receptor activation at 10 uM incubated for 14 to 16 hrs by hybrid reporter gene assay relative to bexarotene; type: cell-based; settings: filed as agonist, time 14-16 hrs; in short: as §1
T2 sequence (whole entry): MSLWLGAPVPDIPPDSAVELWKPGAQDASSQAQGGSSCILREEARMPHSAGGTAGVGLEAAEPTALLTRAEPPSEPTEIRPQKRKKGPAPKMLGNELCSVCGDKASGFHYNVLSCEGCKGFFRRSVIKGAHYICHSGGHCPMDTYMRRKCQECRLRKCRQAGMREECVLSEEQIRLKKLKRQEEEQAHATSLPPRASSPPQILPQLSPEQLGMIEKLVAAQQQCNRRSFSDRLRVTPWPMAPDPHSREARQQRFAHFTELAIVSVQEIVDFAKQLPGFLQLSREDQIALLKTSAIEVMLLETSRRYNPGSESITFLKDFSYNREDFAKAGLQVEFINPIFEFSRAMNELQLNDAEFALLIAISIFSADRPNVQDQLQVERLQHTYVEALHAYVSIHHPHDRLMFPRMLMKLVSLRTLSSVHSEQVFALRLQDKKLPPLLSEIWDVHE

HepG2 = assay: Cytotoxicity against human HepG2 cells assessed as reduction in cell viability incubated for 48 hrs by WST-1 assay; settings: HepG2, 48 h
[3] = molecular target: T3, Peroxisome proliferator-activated receptor delta (Homo sapiens) (UniProt Q03181); assay: Agonist activity against human PPARdelta in human HEK293T cells co-expressing pFR/pRL-Luc assessed as receptor activation at 10 uM incubated for 14 to 16 hrs by hybrid reporter gene assay relative to bexarotene; type: cell-based; settings: filed as agonist, time 14-16 hrs; in short: as §1
T3 sequence (whole entry): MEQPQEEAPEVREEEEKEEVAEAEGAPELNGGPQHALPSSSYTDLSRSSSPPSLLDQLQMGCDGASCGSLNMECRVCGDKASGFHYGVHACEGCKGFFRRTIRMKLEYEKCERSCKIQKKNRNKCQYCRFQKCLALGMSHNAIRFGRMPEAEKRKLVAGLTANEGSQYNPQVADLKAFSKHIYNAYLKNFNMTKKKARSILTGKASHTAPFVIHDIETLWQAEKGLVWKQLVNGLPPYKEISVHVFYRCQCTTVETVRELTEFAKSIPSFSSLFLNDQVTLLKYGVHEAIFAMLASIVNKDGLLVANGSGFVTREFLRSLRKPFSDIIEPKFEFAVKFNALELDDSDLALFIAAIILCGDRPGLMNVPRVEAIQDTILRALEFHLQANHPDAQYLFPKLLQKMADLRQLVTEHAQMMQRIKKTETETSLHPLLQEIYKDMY

[4] = Cmax in mouse at 10 mg/kg, po; type: ADME, organism-based; set-up: route oral, dose 10 mg/kg; settings: in vivo
In short: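 Mice, n = 3, received a single oral dose of 10 mg/kg in water with 1% hydroxypropyl methylcellulose/Tween 80 (99:1). Tail-vein blood was drawn at 30 and 60 min and tissue collected at 3 h. Compound was quantified by LC−MS and PK derived by noncompartmental analysis.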

[5] = molecular target: T4, Retinoic acid receptor RXR-gamma (Homo sapiens) (UniProt P48443); assay: Agonist activity against human RXRgamma in human HEK293T cells co-expressing pFR/pRL-Luc assessed as receptor activation at 10 uM incubated for 14 to 16 hrs by hybrid reporter gene assay relative to bexarotene; type: cell-based; settings: filed as agonist, time 14-16 hrs; in short: as §1
T4 sequence (whole entry): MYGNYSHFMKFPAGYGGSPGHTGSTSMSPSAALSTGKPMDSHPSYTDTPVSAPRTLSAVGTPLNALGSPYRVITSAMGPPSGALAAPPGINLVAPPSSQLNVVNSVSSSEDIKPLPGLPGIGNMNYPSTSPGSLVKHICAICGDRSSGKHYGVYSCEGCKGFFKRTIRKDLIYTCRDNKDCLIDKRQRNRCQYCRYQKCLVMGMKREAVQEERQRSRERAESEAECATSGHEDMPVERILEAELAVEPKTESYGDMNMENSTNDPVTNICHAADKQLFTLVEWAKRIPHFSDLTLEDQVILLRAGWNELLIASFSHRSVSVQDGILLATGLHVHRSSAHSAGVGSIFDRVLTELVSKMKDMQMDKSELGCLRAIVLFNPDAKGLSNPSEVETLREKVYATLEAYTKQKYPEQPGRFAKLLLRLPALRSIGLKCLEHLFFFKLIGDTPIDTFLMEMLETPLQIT

O=C(O)CCCc1cc(-c2cc(Cl)cc(Cl)c2)n(-c2ccccc2)n1
Activity [1]: 2% | Activity [2]: 1% | IC50 (HepG2): > 100 µM | Activity [3]: 1% | Cmax [4]: 35000 ng/mL | Activity [5]: 27%
